One experiment concerns Staphylococcus aureus. The experiment can be described thus: Antibacterial activity against Staphylococcus aureus after 2 days by agar plate dilution method. It counts as functional. As to conditions: 48 h. The method in brief: (§1)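 Agar plate dilution: each sample concentration is incorporated into soybean casein digest (SCD) agar. Gram-positive bacteria are applied to the agar surface and incubated 2 days at 30 °C. Activity is judged by whether colonies form.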

In another experiment the test system is Botrytis cinerea. In words: Antifungal activity against Botrytis cinerea after 2 days by agar plate dilution method. It counts as functional, organism-based. Put shortly: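 Agar plate dilution: each sample concentration is incorporated into potato dextrose (PD) agar. Fungus is applied to the agar surface and incubated 2 days at 30 °C. Activity is judged by whether spores form.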

In another experiment the test system is Bacillus subtilis. In words: Antibacterial activity against Bacillus subtilis after 2 days by agar plate dilution method. It counts as functional. As to conditions: 48 h. Put shortly:
as §1

≈ marks a conversion by molar mass, not a printed value. Calls of active or inactive are those of the source. No cut-off for these calls is given here.

In the case of `C=C(C)[C@@H]1C[C@@H](OC(=O)/C(C)=C/C)[C@@]2(C1)C(C)=CC(=O)[C@H](O)[C@H]2C`, the MIC (as a rule, the lowest concentration found to suppress growth) against Staphylococcus aureus came out at 100 µg/mL (≈ 301 µM); with Bacillus subtilis, 250 µg/mL (≈ 752 µM). Moreover, in the experiment on Botrytis cinerea, the outcome was Active.
Consider `C=C(C)[C@@H]1C[C@@H](OC(=O)C=C(C)C)[C@@]2(C1)C(C)=CC(=O)[C@H](O)[C@H]2C`, for which the MIC with Staphylococcus aureus turned out to be 100 µg/mL (≈ 301 µM); in the experiment on Bacillus subtilis, 250 µg/mL (≈ 752 µM).
As for `C=C(C)[C@@H]1CC[C@@]2(C1)C(C)=CC(=O)C[C@H]2C` [SOLAVETIVONE], the MIC against Staphylococcus aureus and with Bacillus subtilis was 100 µg/mL (≈ 458 µM) throughout.
On to `C=C(C)[C@@H]1C[C@@H](OC(=O)C(C)C)[C@@]2(C1)C(C)=CC(=O)[C@H](O)[C@H]2C`, for which the MIC in the experiment with Staphylococcus aureus and against Bacillus subtilis was 250 µg/mL (≈ 780 µM) throughout.
As to `C=C(C)[C@@H]1C[C@@H](O)[C@@]2(C1)C(C)=CC(=O)[C@H](O)[C@H]2C`, the MIC against Staphylococcus aureus and in the experiment with Bacillus subtilis was 500 µg/mL (≈ 2000 µM) throughout.

The record behind these values is ChEMBL document CHEMBL1151326, “Phytoalexins from hairy roots of Hyoscyamus albus treated with methyl jasmonate” (1998).
